# Bioassay records (PubChem BioAssay)
# SR-BI DiI inh: inhibitors of mouse SR-BI mediated HDL lipid uptake | Q61009 | ldlA[mSR-BI] CHO cells, DiI-HDL uptake fluorescence, 3 h | inhibition, % at 12.5 µM | actives 0.96% (n = 320,000) | AID 488896;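 active means mean replicate inhibition of at least 70% and a set share of replicates each scoring 70 or more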;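 further: 0% = median of neutral control wells and 100% = median of positive control wells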
# ABCB6 inh MLPCN: human ABCB6 transporter inhibition. AID 602162. Q9NP58. actives 0.19% (n = 360,000). fluorescence ratio to DMSO, % at 10 µM. K562-ABCB6 porphyrin accumulation, flow cytometry, 1 h; active compounds read low;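 active means fluorescence ratio to DMSO below 75%, the collection mean minus 3 SD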;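 further: signal is porphyrin accumulated inside mitochondria; 100% equals median channel fluorescence of DMSO control wells; lower ratio means ABCB6 inhibition with less porphyrin fluorescence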
# AHR activator: activators of human aryl hydrocarbon receptor; P35869; AHR-responsive luciferase reporter cells, luminescence; activation, % at 5 µM; actives 2.5% (n = 320,000); AID 2796; in the data active means activation above about 47%;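 further: 0% = vehicle wells and 100% = reference agonist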
# Target sequence (P35869 whole entry, looked up): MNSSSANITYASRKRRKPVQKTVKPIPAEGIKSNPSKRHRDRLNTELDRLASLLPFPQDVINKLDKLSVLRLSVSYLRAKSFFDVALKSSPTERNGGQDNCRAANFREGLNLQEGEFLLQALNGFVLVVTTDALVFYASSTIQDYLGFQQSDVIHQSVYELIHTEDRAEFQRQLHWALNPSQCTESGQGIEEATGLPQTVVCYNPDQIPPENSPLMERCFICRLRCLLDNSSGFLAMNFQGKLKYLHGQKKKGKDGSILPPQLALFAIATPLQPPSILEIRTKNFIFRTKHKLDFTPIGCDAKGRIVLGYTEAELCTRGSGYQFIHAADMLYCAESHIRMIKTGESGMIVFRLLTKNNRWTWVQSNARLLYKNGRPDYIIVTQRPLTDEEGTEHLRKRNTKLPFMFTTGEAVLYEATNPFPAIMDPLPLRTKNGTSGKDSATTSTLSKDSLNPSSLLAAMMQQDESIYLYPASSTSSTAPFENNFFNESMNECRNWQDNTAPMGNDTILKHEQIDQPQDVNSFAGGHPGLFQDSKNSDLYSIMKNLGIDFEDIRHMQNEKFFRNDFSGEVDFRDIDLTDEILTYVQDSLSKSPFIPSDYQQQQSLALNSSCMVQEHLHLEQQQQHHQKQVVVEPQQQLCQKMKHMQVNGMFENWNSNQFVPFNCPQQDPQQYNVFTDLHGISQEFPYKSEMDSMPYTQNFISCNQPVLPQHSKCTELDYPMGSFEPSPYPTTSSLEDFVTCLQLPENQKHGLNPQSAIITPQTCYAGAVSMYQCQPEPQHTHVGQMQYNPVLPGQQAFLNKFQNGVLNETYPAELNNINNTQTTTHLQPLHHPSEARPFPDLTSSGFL
# GAA850 FXN act: activators of GAA850 frataxin (FXN) promoter | HEK293 lucGAA850 FXN promoter luciferase reporter, 24 h; percent of 10 µM SAHA response | activation, % at 6 µM | actives 0.56% (n = 360,000) | AID 540364;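 active means activation above the average of all compounds screened plus 3 SD, cutoff fixed separately per campaign, cut at about 7.5% in these data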;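 further: 0% = DMSO wells and 100% = 10 µM SAHA wells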
# SR-BI DiI-HDL act: SR-BI HDL lipid transfer activation; CHO ldlA[mSR-BI] cells, DiI-HDL uptake fluorescence, 3 h; 100 = double the neutral-control signal; activation, % at 12.5 µM; actives 0.096% (n = 320,000); AID 504775;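 active means mean replicate activation of at least 60% and every replicate at or above 60%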;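 further: 0% = median plate neutral-control signal and 100% = twice that signal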
#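 Test system: SR-BI-overexpressing, LDLR-lacking CHO cells; Medium: Ham's F12 with 0.5% BSA, HEPES 25 mM, pH 7.4; Schedule: 3 h, 37 °C; Technique: bottom-read fluorescence, 550/595 nm.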
# HIF act: HIF pathway transcriptional activation. U2OS HRE-luciferase reporter, luminescence; normalized: DMSO 0%, desferrioxamine 100%. activation, % at 7.5 µM (by protocol). actives 0.32% (n = 300,000). AID 1910;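 active means mean activation of at least 10% of the iron chelator positive control signal, with at least half of replicates also reaching 10%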
# Active calls of the source: *; . = no result shown. In the library only some 3.9% were active in any assay of this set; here they are far more common.
SMILES,SR-BI DiI inh,ABCB6 inh MLPCN,AHR activator,GAA850 FXN act,SR-BI DiI-HDL act,HIF act
NC(=S)N/N=C/c1ccc(-c2cc(Cl)cc(Cl)c2)o1,78*,113,17,-1,-78,0
Cc1cccc(C)c1NC(=O)C1(N(Cc2ccco2)C(=O)CC2NC(=O)NC2=O)CCCCC1 (centres undefined),-48,84,2,0,48,0
O=[N+]([O-])c1ccc(O)c(/C=N/NC(=S)Nc2ccc(Cl)cc2Cl)c1,105*,98,11,-1,-105,3
CC(CCN1C(Nc2ccccc2)=NC[C@@H]1C)c1ccccc1 (some centres undefined),-10,100,-1,0,10,0
COCCn1c(SCC(=O)Nc2ccc(NC(=O)c3ccco3)c(OC)c2)nc2ccccc2c1=O,74*,107,-1,-3,-74,.
CN1CCN(c2ccc(NC(=O)c3ccc(C(F)(F)F)cc3)cn2)CC1,8,97,6,1,-8,1
CCOc1ccccc1-c1nc(C(N)=O)c2[nH]c(=O)n(-c3cccc(C)c3)c2n1,-10,94,64*,2,10,0
Cc1c(C(=O)N2CCc3ccccc3C2)oc2ccccc12,17,96,59*,6,-17,2
Cc1ccc(Cn2c(SCC(=O)NCC3CCCO3)nc3ccsc3c2=O)cc1 (centres undefined),-60,99,1,3,60*,-1
CCOC(=O)c1[nH]c2cc3c(cc2c1NC(=O)CN1CCc2ccccc2C1)OCO3,-5,105,28,1,5,-27
COc1cc(CN2CCc3ccc(NC(=O)CCc4ccccc4OC)cc3C2)ccc1O,70*,94,5,-1,-70,0
Cc1ccc(C(=O)N/C(=C/c2ccc(Cl)cc2)C(=O)Nc2cccc(C(=O)O)c2)cc1,-6,104,0,-1,6,1
O=C1[C@@H](Oc2ccccc2)[C@@H](c2ccccc2)N1c1ccccc1,16,99,.,-1,-16,.
NC(=O)[C@H]1CC2(CC(c3cccc(NC(=O)COc4ccc(Cl)cc4)c3)=NO2)CN1C(=O)c1ccccc1C(=O)c1ccccc1 (some centres undefined),77*,96,1,1,-77,0
C=CCn1c(O)c(N=NC(=S)Nc2ccccc2C)c2cc(S(=O)(=O)N3CCOCC3)ccc21,9,101,-4,3,-9,0
NC(=O)Nc1ccc(C(=O)OCC(=O)Nc2cccc(S(=O)(=O)NC3=NCCC3)c2)cc1,76*,100,-2,-1,-76,.
O=C1CC(c2ccccc2)c2ccccc21 (centres undefined),-14,102,-1,2,14,0
O=C(N/N=C/c1ccc([N+](=O)[O-])o1)c1cn(-c2ccccc2)nc1-c1ccccc1,84*,127,21,1,-84,0
O=C(Cn1c(NCCO)nc2ccccc21)NCCc1ccccc1,-12,101,11,2,12,0
CCOc1ccc(S(=O)(=O)N(C)c2ccc(OCC(=O)Nc3nc(-c4cc(OC)ccc4OC)cs3)cc2)cc1,82*,100,13,0,-82,0
COc1cnc(-c2ccccn2)nc1N(C)C,-20,95,-4,-2,20,78*
COc1cc(/C=N\NC(=O)c2ccc(-c3ccccc3)cc2)cc(OC)c1OC(C)=O,49,103,.,1,.,.
CC1(C)Cc2c(cnn2-c2ccccc2)C(=O)/C1=N\NC(=O)c1ccccc1N,75*,95,1,2,-75,2
NC(=O)CCn1c(C(=O)c2cc(Cl)c(N)c(Cl)c2)c2ccccc2[n+]1[O-],-4,104,76*,2,4,-1
COc1ccc(C(=O)Nc2cc(OC)cc(OC)c2)cc1,55,88,57*,7,-55,3
SMILES,SR-BI DiI inh,ABCB6 inh MLPCN,AHR activator,GAA850 FXN act,SR-BI DiI-HDL act,HIF act
Nc1ccc(Sc2cnn(-c3ccccc3)c(=O)c2Cl)cc1,5,97,6,2,-5,0
Cc1ccc(-c2nc(NC(=O)c3nn(C)cc3[N+](=O)[O-])sc2C)cc1,52,93,5,-7,-52,-4
CC1(C)CC(=O)c2cc(O)ccc2O1,11,96,0,-2,29,0
Cc1c(NC(=O)c2cc(-c3ccc(F)cc3)nc3ccccc23)c(=O)n(-c2ccccc2)n1C,86*,88,-2,-4,-86,.
CCOc1cc(/C=N/NC(=O)c2ccc(N(C)S(=O)(=O)c3ccccc3)cc2)ccc1OC,73*,105,23,1,-73,0
CC(=O)N1CCN(c2ccc(Nc3ncnc4c3oc3ccccc34)cc2)CC1,29,101,-3,4,-29,3
CCc1ccc(NC(=O)c2cccnc2)cc1,-2,101,54*,1,2,1
O=C(Nc1nc2ccccc2s1)c1c(F)cccc1Cl,-17,101,1,1,17,2
COc1ccc(N)cc1NC(=O)CN1CCCC1,-25,99,3,0,25,0
CSc1nncn1/N=C/c1ccc2c(c1)OCO2,-26,95,51*,-3,26,0
CC1C(=O)C(C)C(c2cc(Cl)ccc2O)NC1c1cc(Cl)ccc1O (centres undefined),86*,94,3,-2,-86,-1
CCOC(=O)c1ccc(NC(=O)Cn2ncc(Cl)c(Cl)c2=O)cc1,-2,106,2,-13,2,-1
COc1ccc(CCNC(=O)CCN2C(=O)COc3ccccc32)cc1OC,18,96,85*,2,-18,0
CSc1ccccc1NC(=O)CN(Cc1ccc(Cl)cc1)S(C)(=O)=O,19,103,2,-1,-19,-1
COc1ccc(/C=C2\SC(N3CCCCC3)=NC2=O)cc1,.,96,49*,1,.,-23
O=C(CNCC1CCCO1)N1CCCCCC1 (centres undefined),-2,98,2,-2,2,-1
O=C(Nc1nc2ccc(F)cc2s1)C1CCN(S(=O)(=O)c2cc([N+](=O)[O-])ccc2Cl)CC1,77*,92,10,-7,-77,1
CN1C(=O)C2(N=c3ccccc3=N2)c2ccccc21,-15,102,51*,7,15,0
C=CCc1c(C)nc(-c2ccccc2)nc1N/N=C(\C)c1ccc(N)cc1,-4,101,51*,1,4,3
Cc1ccc(CNC(=O)c2ccc(N3CCC4(CC3)CC(c3cccc(Br)c3)=NO4)c(N)c2)cc1,85*,98,2,0,-85,0
CCC(CC)C(=O)N(C)c1c(C)nc2c(OCCC3CCCCC3)cccn12,.,103,.,-4,.,.
O=C(NNC(=O)c1cc2ccccc2[nH]1)OCc1ccccc1,7,101,66*,2,-7,.
